ChEMBL document CHEMBL4689842, “EUbOPEN Chemogenomics Library wave 1” (2021)

Tested on: HEK-293T
Experiment: Multiplex assay against HEK293T;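 as to Population Tubulin-Different-Phenotype (%): share of the cells with healthy nuclei that show this phenotype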
Format: toxicity, cell-based
Conditions: human
In short: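 Live cells were stained at seeding with Hoechst33342, BioTracker Green Microtubule Cytoskeleton Dye, MitoTracker Red and Annexin V Alexa Fluor 680. Following compound addition, they were imaged on a CQ1 microscope at 37°C and 5% CO2 and gated by CellPathfinder machine learning into Hoechst high-intensity objects or normal cells, with normal cells split into healthy, pyknosed or fragmented nuclei and pyknosed cells into mitotic or apoptotic. Tubulin, mitochondrial-mass and membrane-permeability phenotypes are per cents of healthy-nucleus cells.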

[1] = 12 h, 1 µM, compound concentration 1 uM, replicate 1
[2] = 12 h, 1 µM, compound concentration 1 uM, replicate 2
[3] = 12 h, 10 µM, compound concentration 10 uM, replicate 1
[4] = 12 h, 10 µM, compound concentration 10 uM, replicate 2
[5] = 24 h, 1 µM, compound concentration 1 uM, replicate 1
[6] = 24 h, 1 µM, compound concentration 1 uM, replicate 2
[7] = 24 h, 10 µM, compound concentration 10 uM, replicate 1
[8] = 24 h, 10 µM, compound concentration 10 uM, replicate 2
[9] = 48 h, 1 µM, compound concentration 1 uM, replicate 1
[10] = 48 h, 1 µM, compound concentration 1 uM, replicate 2
[11] = 48 h, 10 µM, compound concentration 10 uM, replicate 1
[12] = 48 h, 10 µM, compound concentration 10 uM, replicate 2

Cc1c(P(=S)(c2ccccc2)c2ccccc2)n2ccccc2[n+]1C/C=C/c1ccccc1.[Br-]
Population Apoptotic (%) [1]: 65% | Population Fragmented Nuclei (%) [1]: 12% | Population Healthy Nuclei (%) [1]: 24% | Population Hoechst High Intensity Objects (%) [1]: 17% | Population Membrane Permeable-Phenotype (%) [1]: 6% | Population Mitochondria Different-Phenotype (%) [1]: 93% | Population Mitotic Cells (%) [1]: 34% | Population Normal (%) [1]: 82% | Population Pyknosed Nuclei (%) [1]: 62% | Population Tubulin-Different-Phenotype (%) [1]: 83% | Total Cell Count [1]: 211 | Population Apoptotic (%) [2]: 86% | Population Fragmented Nuclei (%) [2]: 6% | Population Healthy Nuclei (%) [2]: 30% | Population Hoechst High Intensity Objects (%) [2]: 5% | Population Membrane Permeable-Phenotype (%) [2]: 0% | Population Mitochondria Different-Phenotype (%) [2]: 87% | Population Mitotic Cells (%) [2]: 13% | Population Normal (%) [2]: 94% | Population Tubulin-Different-Phenotype (%) [2]: 77% | Total Cell Count [2]: 138 | Population Apoptotic (%) [3]: 34% | Population Fragmented Nuclei (%) [3]: 31% | Population Healthy Nuclei (%) [3]: 2% | Population Hoechst High Intensity Objects (%) [3]: 21% | Population Membrane Permeable-Phenotype (%) [3]: 14% | Population Mitochondria Different-Phenotype (%) [3]: 28% | Population Mitotic Cells (%) [3]: 65% | Population Normal (%) [3]: 78% | Population Pyknosed Nuclei (%) [3]: 65% | Population Tubulin-Different-Phenotype (%) [3]: 100% | Total Cell Count [3]: 398 | Population Apoptotic (%) [4]: 82% | Population Fragmented Nuclei (%) [4]: 9% | Population Healthy Nuclei (%) [4]: 6% | Population Hoechst High Intensity Objects (%) [4]: 14% | Population Membrane Permeable-Phenotype (%) [4]: 0% | Population Mitochondria Different-Phenotype (%) [4]: 54% | Population Mitotic Cells (%) [4]: 17% | Population Normal (%) [4]: 85% | Population Pyknosed Nuclei (%) [4]: 84% | Population Tubulin-Different-Phenotype (%) [4]: 90% | Total Cell Count [4]: 192 | Population Apoptotic (%) [5]: 62% | Population Fragmented Nuclei (%) [5]: 20% | Population Healthy Nuclei (%) [5]: 18% | Population Hoechst High Intensity Objects (%) [5]: 19% | Population Membrane Permeable-Phenotype (%) [5]: 3% | Population Mitochondria Different-Phenotype (%) [5]: 90% | Population Mitotic Cells (%) [5]: 37% | Population Normal (%) [5]: 80% | Population Pyknosed Nuclei (%) [5]: 61% | Population Tubulin-Different-Phenotype (%) [5]: 87% | Total Cell Count [5]: 217 | Population Apoptotic (%) [6]: 88% | Population Fragmented Nuclei (%) [6]: 6% | Population Healthy Nuclei (%) [6]: 41% | Population Hoechst High Intensity Objects (%) [6]: 7% | Population Membrane Permeable-Phenotype (%) [6]: 0% | Population Mitochondria Different-Phenotype (%) [6]: 98% | Population Mitotic Cells (%) [6]: 11% | Population Normal (%) [6]: 92% | Population Pyknosed Nuclei (%) [6]: 51% | Population Tubulin-Different-Phenotype (%) [6]: 85% | Total Cell Count [6]: 147 | Population Apoptotic (%) [7]: 52% | Population Fragmented Nuclei (%) [7]: 36% | Population Healthy Nuclei (%) [7]: 0% | Population Hoechst High Intensity Objects (%) [7]: 21% | Population Membrane Permeable-Phenotype (%) [7]: 0% | Population Mitochondria Different-Phenotype (%) [7]: 100% | Population Mitotic Cells (%) [7]: 47% | Population Normal (%) [7]: 78% | Population Pyknosed Nuclei (%) [7]: 62% | Total Cell Count [7]: 389 | Population Apoptotic (%) [8]: 86% | Population Fragmented Nuclei (%) [8]: 12% | Population Healthy Nuclei (%) [8]: 14% | Population Hoechst High Intensity Objects (%) [8]: 13% | Population Membrane Permeable-Phenotype (%) [8]: 16% | Population Mitochondria Different-Phenotype (%) [8]: 72% | Population Mitotic Cells (%) [8]: 13% | Population Normal (%) [8]: 86% | Population Pyknosed Nuclei (%) [8]: 72% | Population Tubulin-Different-Phenotype (%) [8]: 100% | Total Cell Count [8]: 195 | Population Apoptotic (%) [9]: 69% | Population Fragmented Nuclei (%) [9]: 24% | Population Healthy Nuclei (%) [9]: 1% | Population Hoechst High Intensity Objects (%) [9]: 22% | Population Membrane Permeable-Phenotype (%) [9]: 0% | Population Mitochondria Different-Phenotype (%) [9]: 0% | Population Mitotic Cells (%) [9]: 30% | Population Normal (%) [9]: 77% | Population Pyknosed Nuclei (%) [9]: 73% | Population Tubulin-Different-Phenotype (%) [9]: 66% | Total Cell Count [9]: 209 | Population Apoptotic (%) [10]: 92% | Population Fragmented Nuclei (%) [10]: 7% | Population Healthy Nuclei (%) [10]: 57% | Population Hoechst High Intensity Objects (%) [10]: 8% | Population Membrane Permeable-Phenotype (%) [10]: 4% | Population Mitochondria Different-Phenotype (%) [10]: 91% | Population Mitotic Cells (%) [10]: 8% | Population Normal (%) [10]: 91% | Population Pyknosed Nuclei (%) [10]: 34% | Population Tubulin-Different-Phenotype (%) [10]: 89% | Total Cell Count [10]: 157 | Population Apoptotic (%) [11]: 65% | Population Fragmented Nuclei (%) [11]: 45% | Population Healthy Nuclei (%) [11]: 1% | Population Hoechst High Intensity Objects (%) [11]: 22% | Population Membrane Permeable-Phenotype (%) [11]: 0% | Population Mitochondria Different-Phenotype (%) [11]: 100% | Population Mitotic Cells (%) [11]: 34% | Population Normal (%) [11]: 77% | Population Pyknosed Nuclei (%) [11]: 53% | Total Cell Count [11]: 379 | Population Apoptotic (%) [12]: 95% | Population Fragmented Nuclei (%) [12]: 12% | Population Healthy Nuclei (%) [12]: 27% | Population Hoechst High Intensity Objects (%) [12]: 14% | Population Membrane Permeable-Phenotype (%) [12]: 9% | Population Mitochondria Different-Phenotype (%) [12]: 95% | Population Mitotic Cells (%) [12]: 4% | Population Normal (%) [12]: 85% | Population Pyknosed Nuclei (%) [12]: 59% | Population Tubulin-Different-Phenotype (%) [12]: 100% | Total Cell Count [12]: 175
